Measured values of several laboratories.
Protocols differ between the studies behind these lines.
ADORA1: Adenosine receptor A1 (ADORA1, Homo sapiens, UniProt P30542)
AXL: Tyrosine-protein kinase receptor UFO (AXL, Homo sapiens, UniProt P30530)
RPS6KB2: Ribosomal protein S6 kinase beta-2 (RPS6KB2, Homo sapiens, UniProt Q9UBS0)

SMILES	target	assay	system	setting	quantity	result
CC(C)C[C@H](NC(=O)CNC(=O)[C@H](Cc1ccc(O)cc1)NC(=O)[C@H](CO)NC(=O)[C@H](Cc1c[nH]c2ccccc12)NC(=O)[C@H](Cc1c[nH]cn1)NC(=O)[C@@H]1CCC(=O)N1)C(=O)N[C@@H](CCCNC(=N)N)C(=O)N1CCC[C@H]1C(=O)NCC(N)=O	Gonadotropin-releasing hormone receptor (GNRHR, Homo sapiens, UniProt P30968)	inositol phosphate, agonist, TR-FRET	HEK-293T	1 h	Emax	100%
Cc1cc(F)cc2c(CCC(=O)N[C@@H]3C(=O)NC[C@H]3O)c(-c3ccc(F)cc3)[nH]c12	ADORA1	cell-free assay		10 µM	inhibition	4%
C#Cc1cnc(Nc2ccc(CO)cc2)nc1Nc1ccccc1C(=O)NC	AXL	enzyme activity, inhibitor		1 µM	remaining activity	1.65%
CCN1/C(=C/C(C)=O)Sc2ccc(F)cc21	ADORA1	ligand displacement, radioligand		10 µM	inhibition	2.48%
NC/C(=C\F)COc1cccc(Cn2c(=S)[nH]c(=O)c3[nH]cnc32)c1	ADORA1	ligand displacement, radioligand		10 µM	inhibition	< 50%
COc1ccc2oc(-c3ccc4nc(N)oc4c3)c/c(=N\c3ccccc3NC(=O)CCN)c2c1	RPS6KB2	binding		1 µM	remaining binding	93%
C#Cc1cc(-c2cc(Nc3nc(N[C@@H](C)c4ccc(F)cn4)ncc3Cl)n[nH]2)ccc1C=O	RAC-gamma serine/threonine-protein kinase (AKT3, Homo sapiens, UniProt Q9Y243)	enzyme activity, inhibitor		0.2 µM	inhibition	17.4%
CCCCC(=O)Nc1ccc(-c2ccc3ncn(CCC)c(=O)c3c2)cn1	Serine/threonine-protein kinase 32A (STK32A, Homo sapiens, UniProt Q8WU08)	binding, competition with immobilised ligand		0.5 µM	remaining binding	86%
Cc1cc(O)c(-c2ccc([C@@H](C)CN(C)C)cc2)c2c1[nH]c(=O)c1sccc12	RPS6KB2	enzyme activity, inhibitor		0.1 µM	inhibition	-3.41%
C1=C/COCc2cc(ccc2OCCN2CCCC2)Nc2nccc(n2)-c2cccc(c2)COC/1	Ephrin type-A receptor 4 (EPHA4, Homo sapiens, UniProt P54764)	binding		0.1 µM	remaining binding	100%
CS(=O)(=NC#N)c1ccccc1Nc1nc(Nc2ccnc(CO)c2)ncc1Cl (stereo not drawn)	AXL	enzyme activity, inhibitor		1 µM	remaining activity	14.7%
COc1nc(-c2cccc(-c3ccccc3)c2C)ccc1CNCCNC(=O)CCCCCCCCCCC(=O)N1CCN(CCNC(=O)c2cc3c(=O)n4cccc(C)c4nc3n(CCc3cccs3)c2=N)CC1	Programmed cell death 1 ligand 1 (CD274, Homo sapiens, UniProt Q9NZQ7)	protein level, degrader, western blot	HL-60	1 µM	Dmax	53.9%
